ChEMBL document CHEMBL1221279, “Synthesis, biological evaluation, and structure-activity relationship study of novel cytotoxic aza-caffeic acid derivatives” (Bioorg Med Chem, 2010)
pIC50: −log10 of the molar value. Activity calls are given as the source filed them. No cut-off for these calls is given here.

Assays:
[1] = Cytotoxicity against human Bel7404 cells after 72 hrs by MTT assay; assay type: functional, cell-based; details: BEL-7404, 72 h
Summary of the method: (§1)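 Cells grown in MEM with 10% fetal calf serum, penicillin and streptomycin at 37 °C, 5% CO2. Exponentially growing cells seeded in quadruplicate at 5 × 10³ per well and left 24 h before compounds (DMSO stocks) were added. After 72 h exposure, MTT added for 4 h at 37 °C, formazan dissolved in DMSO, read at 570 nm. IC50 read graphically from dose–response curves.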

[2] = tested on: HL-60; test: Cytotoxicity against human HL60 cells after 72 hrs by MTT assay; assay type: functional, cell-based; details: HL-60, 72 h; summary of the method: as §1
[3] = tested on: HeLa; test: Cytotoxicity against human HeLa cells after 72 hrs by MTT assay; assay type: functional, cell-based; summary of the method: as §1
[4] = tested on: CNE; test: Cytotoxicity against human CNE cells after 72 hrs by MTT assay; assay type: functional, cell-based; summary of the method: as §1
[5] = tested on: PC-3; test: Cytotoxicity against human PC3 cells after 72 hrs by MTT assay; assay type: functional, cell-based; details: PC-3, 72 h; summary of the method: as §1
[6] = tested on: K562; test: Cytotoxicity against human K562 cells after 72 hrs by MTT assay; assay type: functional, cell-based; details: for pIC50: K562, 72 h; summary of the method: as §1
[7] = Cytotoxicity against human ECA109 cells after 72 hrs by MTT assay; assay type: functional, cell-based; details: ECa-109, 72 h; summary of the method: as §1
[8] = Cytotoxicity against human LS 174T cells after 72 hrs by MTT assay; assay type: functional, cell-based; details: LS174T; summary of the method: as §1
[9] = tested on: KB; test: Cytotoxicity against human KB cells after 72 hrs by MTT assay; assay type: functional, cell-based; summary of the method: as §1
[10] = tested on: A549; test: Cytotoxicity against human A549 cells after 72 hrs by MTT assay; assay type: functional, cell-based; details: A549, 72 h; summary of the method: as §1
[11] = tested on: BGC-823; test: Cytotoxicity against human BGC823 cells after 72 hrs by MTT assay; assay type: functional, cell-based; details: BGC-823, 72 h; summary of the method: as §1
[12] = Cytotoxicity against human HO8910 cells after 72 hrs by MTT assay; assay type: functional, cell-based; details: HO-8910, 72 h; summary of the method: as §1
[13] = tested on: K562; test: Cytotoxicity against human K562 cells at up to 8 uM by MTT assay; assay type: functional, cell-based; details: TDE = time-dependent effect
Summary of the method: (§2)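 K562 cells grown in MEM with 10% fetal calf serum at 37 °C, 5% CO2, seeded in quadruplicate at 5 × 10³ per well. After 24 h, exposed to a range of concentrations for 48 or 72 h. MTT added for 4 h, formazan dissolved in DMSO, read at 570 nm. Viability expressed as % of untreated control, mean S.D. of at least three independent experiments.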

[14] = tested on: K562; test: Cytotoxicity against human K562 cells assessed as reduction of cell viability at 8 uM after 72 hrs by MTT assay relative to control; assay type: functional; summary of the method: as §2
[15] = tested on: K562; test: Induction of apoptosis in human K562 cells using Annexin V/PI staining at 8 uM after 72 hrs by flow cytometry relative to control (reference value: 5.45%); assay type: functional
[16] = tested on: K562; test: Induction of apoptosis in human K562 cells using Annexin V/PI staining at 0.5 uM after 48 hrs by flow cytometry relative to control (reference value: 4.17%); assay type: functional
[17] = tested on: K562; test: Induction of apoptosis in human K562 cells using Annexin V/PI staining at 0.5 uM after 72 hrs by flow cytometry relative to control (reference value: 5.45%); assay type: functional
[18] = tested on: K562; test: Induction of apoptosis in human K562 cells using Annexin V/PI staining at 2 uM after 48 hrs by flow cytometry relative to control (reference value: 4.17%); assay type: functional
[19] = tested on: K562; test: Induction of apoptosis in human K562 cells using Annexin V/PI staining at 2 uM after 72 hrs by flow cytometry relative to control (reference value: 5.45%); assay type: functional
[20] = tested on: K562; test: Induction of apoptosis in human K562 cells using Annexin V/PI staining at 8 uM after 48 hrs by flow cytometry relative to control (reference value: 4.17%); assay type: functional
[21] = tested on: K562; test: Induction of apoptosis in human K562 cells assessed as up-regulation of caspase 3 expression at up to 8 uM after 48 hrs by Western blotting; assay type: functional, cell-based
Summary of the method: (§3)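 K562 cells treated for 48 h at the indicated concentrations, then lysed in Tris-HCl pH 7.5/NaCl buffer with protease inhibitors. Protein measured by Lowry assay. 40 µg total protein run on SDS–PAGE and blotted to PVDF. Probed overnight at 4 °C with anti-caspase-3, anti-Bax, anti-Bcl-2 and anti-β-actin, with HRP secondary and chemiluminescence. Bands quantified by densitometry, at least three independent experiments.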

[22] = tested on: K562; test: Induction of apoptosis in human K562 cells assessed as increase of Bax/Bcl-2 ratio after 48 hrs by Western blotting; assay type: functional, cell-based; summary of the method: as §3

Structure (SMILES) | pIC50 [1] | pIC50 [2] | pIC50 [3] | pIC50 [4] | pIC50 [5] | pIC50 [6] | pIC50 [7] | pIC50 [8] | pIC50 [9] | pIC50 [10] | pIC50 [11] | pIC50 [12] | further results
CCOc1ccc(COc2c(OC)cc(/C=C/C(=O)N3CCN(Cc4ccc(Cl)c(Cl)c4)CC3)cc2OC)cc1 | 5.70 | < 3.70 | < 3.70 | < 3.70 | < 3.70 | 5.77 | 5.96 | < 3.70 | 6.70 | 4.20 | < 3.70 | < 3.70 | Activity [6]: Dose-dependent effect; Activity [13]: tde; Activity [14]: 37.9%; Activity [15]: 20.38%; Activity [16]: 8.26%; Activity [17]: 13.71%; Activity [18]: 10.95%; Activity [19]: 17.82%; Activity [20]: 14.83%; Activity [21]: Active; Activity [22]: Dose-dependent effect
COCOc1ccc(/C=C/C(=O)NCCc2c[nH]c3ccccc23)cc1OCOC | < 3.70 | < 3.70 | < 3.70 | < 3.70 | 3.80 | 3.71 | 3.81 | 3.78 | < 3.70 | < 3.70 | 3.84 | < 3.70 | 
O=C(/C=C/C(=O)N1CCN(Cc2ccc(Cl)c(Cl)c2)CC1)c1ccccc1 | 4.17 | 4.00 | 4.07 | < 3.70 | < 3.70 | < 3.70 | 3.99 | 4.17 | 3.99 | 3.86 | 4.10 | < 3.70 | 
O=C(/C=C/c1ccccc1)N1CCN(Cc2ccc(Cl)c(Cl)c2)CC1 | 4.35 | 4.08 | 4.13 | < 3.70 | 4.89 | 4.85 | 4.77 | 4.47 | 4.68 | 3.76 | 4.51 | 4.34 | 
O=C(/C=C/c1ccccc1)NNC(=O)c1ccccc1O | 4.67 | 4.41 | 4.14 | 4.36 | 4.39 | 6.05 | 4.38 | 4.70 | 4.70 | 4.14 | 4.34 | 3.72 | 
